{"source": "ChEMBL document CHEMBL3259660", "about": "“Haloemodin as novel antibacterial agent inhibiting DNA gyrase and bacterial topoisomerase I” (J Med Chem, 2014)", "key": {"[1]": {"tested_on": "Streptococcus pneumoniae", "assay": "Antibacterial activity against Streptococcus pneumoniae assessed as growth inhibition by agar dilution assay", "format": "functional", "in_short": "(§1)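 Agar dilution MIC per CLSI (aerobic and anaerobic methods); compounds dissolved in DMSO, reference antibiotics in sterile water. MIC taken as lowest concentration with no visible growth; determined at least twice on separate days, higher value reported. Clinical isolate ranges summarized as MIC50/MIC90.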"}, "[2]": {"tested_on": "Bacteroides fragilis", "assay": "Antibacterial activity against Bacteroides fragilis assessed as growth inhibition by agar dilution assay", "format": "functional", "in_short": "as §1"}, "[3]": {"target": "DNA gyrase (Staphylococcus aureus) (UniProt P0A0K8+P20831)", "sequence (P0A0K8 2-644 limits assumed)": "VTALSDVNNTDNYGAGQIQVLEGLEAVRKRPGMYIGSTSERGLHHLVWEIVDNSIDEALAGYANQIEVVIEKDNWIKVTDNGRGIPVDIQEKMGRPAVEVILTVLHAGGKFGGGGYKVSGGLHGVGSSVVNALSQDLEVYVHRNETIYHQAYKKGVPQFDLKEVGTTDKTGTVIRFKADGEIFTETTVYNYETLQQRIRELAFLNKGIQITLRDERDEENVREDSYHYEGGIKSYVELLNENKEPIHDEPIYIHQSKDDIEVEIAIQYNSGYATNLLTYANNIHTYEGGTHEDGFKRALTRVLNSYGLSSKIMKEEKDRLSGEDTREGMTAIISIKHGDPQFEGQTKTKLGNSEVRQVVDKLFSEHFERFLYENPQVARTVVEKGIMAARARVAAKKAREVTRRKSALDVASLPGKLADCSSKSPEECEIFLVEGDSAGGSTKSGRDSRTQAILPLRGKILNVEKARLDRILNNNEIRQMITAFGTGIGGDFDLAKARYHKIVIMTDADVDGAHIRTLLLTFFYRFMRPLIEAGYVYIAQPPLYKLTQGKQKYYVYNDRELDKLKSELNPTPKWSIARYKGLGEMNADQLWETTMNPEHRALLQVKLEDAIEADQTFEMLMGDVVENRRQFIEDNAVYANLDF", "sequence (P20831 whole entry partner)": "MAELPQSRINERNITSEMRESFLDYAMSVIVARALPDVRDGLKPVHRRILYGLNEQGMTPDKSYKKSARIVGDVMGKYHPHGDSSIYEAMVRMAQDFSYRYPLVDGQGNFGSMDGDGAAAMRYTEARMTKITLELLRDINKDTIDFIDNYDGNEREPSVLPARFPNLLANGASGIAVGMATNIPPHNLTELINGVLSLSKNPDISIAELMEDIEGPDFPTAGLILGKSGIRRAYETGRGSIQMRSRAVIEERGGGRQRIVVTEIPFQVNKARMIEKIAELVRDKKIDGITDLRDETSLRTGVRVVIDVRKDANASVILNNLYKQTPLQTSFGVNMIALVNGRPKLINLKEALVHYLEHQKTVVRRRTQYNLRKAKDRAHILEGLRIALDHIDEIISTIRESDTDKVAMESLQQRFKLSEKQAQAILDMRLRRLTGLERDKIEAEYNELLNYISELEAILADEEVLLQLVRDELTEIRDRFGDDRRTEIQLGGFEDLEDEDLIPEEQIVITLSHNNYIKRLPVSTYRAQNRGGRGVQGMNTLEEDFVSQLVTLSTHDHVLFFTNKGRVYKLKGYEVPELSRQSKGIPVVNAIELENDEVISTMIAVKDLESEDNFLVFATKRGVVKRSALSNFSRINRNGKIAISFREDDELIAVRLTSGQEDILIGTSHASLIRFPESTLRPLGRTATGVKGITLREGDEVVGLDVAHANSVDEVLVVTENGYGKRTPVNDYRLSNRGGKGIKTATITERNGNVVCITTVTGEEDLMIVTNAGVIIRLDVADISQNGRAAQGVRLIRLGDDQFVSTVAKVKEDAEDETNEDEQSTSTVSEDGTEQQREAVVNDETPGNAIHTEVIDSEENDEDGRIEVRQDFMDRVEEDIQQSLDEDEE", "assay": "Inhibition of Staphylococcus aureus DNA gyrase-mediated pHOT-1 supercoiling at 30 uM after 30 mins by agarose gel electrophoresis in presence of ATP", "format": "protein-complex assay", "in_short": "(§2)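 Supercoiling: 100 ng relaxed pHOT-1 with 1 U S. aureus or E. coli gyrase and graded compound concentrations, ATP present, 37 °C for 30 min. Stopped with 10% SDS, 1% agarose electrophoresis, ethidium bromide staining, UV imaging; ciprofloxacin positive control.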"}, "[4]": {"assay": "Cytotoxicity against CHL cells assessed as cell viability at 0.064 mg/ml after 24 hrs by MTT assay", "format": "cell-based, Cricetulus griseus", "details": "chinese hamster", "in_short": "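CHL fibroblasts seeded at about 5 × 10^4 cells/mL, incubated overnight at 37 °C, 5% CO2, then exposed to compound at different concentrations for 24 h. Viability read by MTT, absorbance at 570 nm, relative to cells in medium alone (100%). Triplicate.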"}, "[5]": {"tested_on": "Enterococcus faecalis", "assay": "Antibacterial activity against vancomycin-sensitive Enterococcus faecalis assessed as growth inhibition by agar dilution assay", "format": "functional"}, "[6]": {"tested_on": "Escherichia coli", "assay": "Inhibition of Escherichia coli DNA gyrase-mediated pHOT-1 supercoiling at 30 uM after 30 mins by agarose gel electrophoresis in presence of ATP", "in_short": "as §2"}, "[7]": {"tested_on": "Streptococcus pneumoniae", "assay": "Antibacterial activity against Streptococcus pneumoniae ATCC 49619 assessed as growth inhibition by agar dilution assay", "format": "functional", "in_short": "as §1"}, "[8]": {"tested_on": "Staphylococcus aureus", "assay": "In vivo antibacterial activity against Staphylococcus aureus in New zealand rabbit keratitis model assessed as suppression of conjuctival congestion, conjuctival chemosis, infiltration, operative ulcer area and depth at 4.3 mg/ml administered topically every 4 hrs for four doses every day for 10 days starting 24 hrs post-infection by slit lamp biomicroscopy", "format": "functional, organism-based", "in_short": "(§3)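 NZW rabbits (2.0−3.0 kg), anesthetized with iv sodium pentobarbital 30 mg/kg, given intracorneal S. aureus (about 7.5 × 10^6 CFU) from an overnight LB culture. Starting 24 h post-infection, 30 μL drops applied topically per eye every 4 h, four doses daily (8 a.m.–8 p.m.), for 10 days, masked. Test compound in PEG–water (1:1). Slit-lamp biomicroscopy before and after.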"}, "[9]": {"tested_on": "Escherichia coli", "assay": "Antibacterial activity against Escherichia coli assessed as growth inhibition by agar dilution assay in presence of 0.002 mg/ml OM permeabilizer PBMN", "format": "functional"}, "[10]": {"target": "T1, DNA topoisomerase 1 (Escherichia coli (strain K12)) (UniProt P06612)", "T1 sequence (whole entry)": "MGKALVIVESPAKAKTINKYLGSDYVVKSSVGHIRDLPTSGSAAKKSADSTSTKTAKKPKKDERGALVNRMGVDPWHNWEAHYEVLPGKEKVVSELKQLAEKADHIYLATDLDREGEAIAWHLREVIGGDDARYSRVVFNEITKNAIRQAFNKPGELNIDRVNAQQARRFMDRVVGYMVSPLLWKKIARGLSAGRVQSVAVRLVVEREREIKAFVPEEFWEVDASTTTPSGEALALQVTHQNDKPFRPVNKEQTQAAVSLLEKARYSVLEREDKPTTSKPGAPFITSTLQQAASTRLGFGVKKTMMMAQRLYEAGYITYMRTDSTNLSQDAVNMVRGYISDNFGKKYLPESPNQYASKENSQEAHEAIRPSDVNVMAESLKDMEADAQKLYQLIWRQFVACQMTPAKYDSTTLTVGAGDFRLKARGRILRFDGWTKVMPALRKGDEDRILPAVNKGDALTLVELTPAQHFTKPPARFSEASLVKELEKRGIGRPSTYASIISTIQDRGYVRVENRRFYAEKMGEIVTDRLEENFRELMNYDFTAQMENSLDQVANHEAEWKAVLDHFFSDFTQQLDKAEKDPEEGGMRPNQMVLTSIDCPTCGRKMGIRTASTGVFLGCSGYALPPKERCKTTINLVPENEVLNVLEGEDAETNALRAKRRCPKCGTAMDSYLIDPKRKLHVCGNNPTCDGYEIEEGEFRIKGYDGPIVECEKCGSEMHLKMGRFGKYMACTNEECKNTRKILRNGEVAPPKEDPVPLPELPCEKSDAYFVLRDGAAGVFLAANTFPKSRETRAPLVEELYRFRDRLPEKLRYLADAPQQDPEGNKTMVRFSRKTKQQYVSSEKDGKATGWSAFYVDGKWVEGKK", "assay": "Inhibition of Escherichia coli topoisomerase 1 assessed as single stranded breaks using pHOT-1 DNA as substrate treated with substrate for 15 mins prior to enzyme addition for 30 mins by agarose gel electrophoresis"}, "[11]": {"tested_on": "Bacteroides fragilis", "assay": "Antibacterial activity against Bacteroides fragilis ATCC 25285 assessed as growth inhibition by agar dilution assay", "format": "functional", "in_short": "as §1"}, "[12]": {"tested_on": "Escherichia coli", "assay": "Antibacterial activity against Escherichia coli assessed as growth inhibition by agar dilution assay", "format": "functional, organism-based", "in_short": "as §1"}, "[13]": {"tested_on": "Escherichia coli", "assay": "Inhibition of Escherichia coli DNA gyrase-mediated double-stranded catenated kinetoplast DNA decatenation at 90 uM after 30 mins by agarose gel electrophoresis in presence of ATP", "in_short": "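kDNA decatenation: 200 ng catenated kDNA with 1 U S. aureus gyrase, E. coli gyrase or human Topo IIα in assay buffer with ATP, 37 °C for 30 min. Stopped with universal stop solution, resolved on 1% agarose, ethidium bromide stained, UV imaging.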"}, "[14]": {"tested_on": "Staphylococcus aureus", "assay": "In vivo antibacterial activity against Staphylococcus aureus in New zealand rabbit keratitis model assessed as suppression of corneal edema at 4.3 mg/ml administered topically every 4 hrs for four doses every day for 10 days starting 24 hrs post-infection by slit lamp biomicroscopy", "format": "functional, organism-based", "details": "Cornea", "in_short": "as §3"}, "[15]": {"tested_on": "Staphylococcus epidermidis", "assay": "Antibacterial activity against methicillin-resistant Staphylococcus epidermidis assessed as growth inhibition by agar dilution assay", "format": "functional", "in_short": "(§4)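 CLSI agar dilution MIC against aerobic and anaerobic strains. Test compounds were dissolved in DMSO and reference antibiotics in sterile water. MIC was taken as the lowest concentration showing no bacterial growth. Each MIC was determined at least twice on separate days, and the higher value was reported. E. coli PQ 37 was cultured in LA medium.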"}, "[16]": {"tested_on": "Escherichia coli", "assay": "Antibacterial activity against Escherichia coli ATCC 25922 assessed as growth inhibition by agar dilution assay", "format": "functional", "in_short": "as §1"}, "[17]": {"tested_on": "Staphylococcus aureus", "assay": "Antibacterial activity against methicillin-resistant Staphylococcus aureus assessed as growth inhibition by agar dilution assay", "format": "functional", "in_short": "as §4"}, "[18]": {"target": "T1, DNA topoisomerase 1 (Escherichia coli (strain K12))", "assay": "Inhibition of Escherichia coli topoisomerase 1-mediated pHOT-1 DNA relaxation treated with pHOT-1 substrate for 15 mins prior to enzyme addition for 30 mins by agarose gel electrophoresis"}, "[19]": {"tested_on": "Pseudomonas aeruginosa", "assay": "Antibacterial activity against Pseudomonas aeruginosa assessed as growth inhibition by agar dilution assay", "format": "functional", "in_short": "as §4"}, "[20]": {"assay": "Binding affinity to supercoiled pHOT-1 DNA assessed as unwinding of DNA helix by measuring distribution of topoisomers at 10 to 150 uM treated 15 mins prior to Escherichia coli topoisomerase 1 addition for 30 mins by agarose gel electrophoresis"}}, "note": "Activity calls are given as the source filed them. The calls are words filed in the database; no cut-off is given here.", "data": [{"molecule": "Cc1cc(O)c2c(c1)C(=O)c1c(I)c(O)c(I)c(O)c1C2=O", "values": [{"measurement": "MIC", "setting": "[1]", "result": 32, "unit": "mg/L"}, {"measurement": "MIC", "setting": "[2]", "result": 64, "unit": "mg/L"}, {"measurement": "inhibition", "setting": "[3]", "result": "Active"}, {"measurement": "Activity", "setting": "[4]", "result": "Non-toxic"}, {"measurement": "MIC", "setting": "[5]", "result": 8, "unit": "mg/L"}, {"measurement": "inhibition", "setting": "[6]", "result": "Active"}, {"measurement": "MIC", "setting": "[7]", "result": 64, "unit": "mg/L"}, {"measurement": "inhibition", "setting": "[8]", "result": "Active"}, {"measurement": "MIC", "setting": "[9]", "result": 8, "unit": "mg/L"}, {"measurement": "Activity", "setting": "[10]", "result": "inactive"}, {"measurement": "MIC", "setting": "[11]", "result": 256, "unit": "mg/L"}, {"measurement": "growth inhibition (GI)", "setting": "[12]", "result": "inactive"}, {"measurement": "inhibition", "setting": "[13]", "result": "Active"}, {"measurement": "inhibition", "setting": "[14]", "result": "Active"}, {"measurement": "MIC", "setting": "[15]", "result": 4, "unit": "mg/L"}, {"measurement": "MIC", "setting": "[16]", "result": "> 256", "unit": "mg/L"}, {"measurement": "MIC", "setting": "[17]", "result": 4, "unit": "mg/L"}, {"measurement": "inhibition", "setting": "[18]", "result": "Dose-dependent effect"}, {"measurement": "MIC", "setting": "[19]", "result": "> 256", "unit": "mg/L"}, {"measurement": "Activity", "setting": "[20]", "result": "inactive"}]}]}
